Measurements gathered from unrelated publications.

CCOC(=O)C1=C(CN2CCOCC2)NC(c2nccs2)=NC1c1ccc(F)cc1Br (centres unmarked)
EC50 (Hepatitis B virus; viral replication, inhibitor, qPCR; HepDES19; 72 h): 0.04 µM

CC1=NN(c2ccc(C)c(C)c2)C(=O)/C1=N\Nc1cccc(-c2cccc(C(=O)O)c2)c1O
IC50 (Severe acute respiratory syndrome coronavirus 2; viral replication, inhibitor; Caco-2; replicon): 3.1 µM

O=[N+]([O-])NC(=S)NN=Cc1ccc(Br)cc1
IC50 (Leishmania tropica; parasite growth; J774.A1; 72 h, intracellular, amastigote): 1140 µM

O=c1[nH]c2ccccc2n1C1CCN(CCCC(c2ccc(F)cc2)c2ccc(F)cc2)CC1
IC50 (Severe acute respiratory syndrome coronavirus 2; viral replication, inhibitor; Caco-2; replicon): 2.14 µM

COc1cnc(OC)n2nc(NS(=O)(=O)c3c(OCC(F)F)cccc3C(F)(F)F)nc12
inhibition (L02; cell growth or viability, CCK-8; 100 µM, 72 h): 1.54%

Cc1c(O)cccc1C(=O)N[C@@H](CSc1ccccc1)[C@H](O)CN1C[C@H]2CCCC[C@H]2C[C@H]1C(=O)NC(C)(C)C
IC50 (Severe acute respiratory syndrome coronavirus 2; viral replication, inhibitor; Calu-3; replicon): 4.05 µM

COc1ncc(-c2cn([C@@H]3O[C@](F)(CO[P@@](=O)(N[C@@H](C)C(=O)OC(C)C)Oc4ccccc4)[C@@H](O)[C@H]3O)cn2)cn1
IC50 (Severe acute respiratory syndrome coronavirus 2; viral replication, inhibitor; A549-ACE2; 24 h): > 100 µM

N.N.[Cl][Pt][Cl]
IC50 (NALM-6; cell growth or viability, ATP luminescence; 72 h): 1.05 µM

COc1ncc(-c2cn([C@@H]3O[C@](F)(CO)[C@@H](O)[C@H]3O)cn2)c(OC)n1
IC50 (Severe acute respiratory syndrome coronavirus 2; viral replication, inhibitor; A549-ACE2; 24 h): > 100 µM

CC(=O)OCC(=O)[C@@]12OC3(CCCC3)O[C@@H]1C[C@H]1[C@@H]3CCC4=CC(=O)C=C[C@]4(C)[C@@]3(F)[C@@H](O)C[C@@]12C
IC50 (Severe acute respiratory syndrome coronavirus 2; viral replication, inhibitor; Caco-2; replicon): 3.37 µM

COc1ncncc1-c1cn([C@@H]2O[C@](F)(CO[P@@](=O)(N[C@@H](C)C(=O)OC(C)C)Oc3ccccc3)[C@@H](O)[C@H]2O)cn1
IC50 (Severe acute respiratory syndrome coronavirus 2; viral replication, inhibitor; A549-ACE2; 24 h): > 100 µM

COc1ccc(C=NNC(=S)N[N+](=O)[O-])cc1OC
IC50 (Leishmania tropica; parasite growth, MTT; 72 h, promastigote): 865 µM

COc1ncncc1-c1cn([C@@H]2O[C@](F)(CO[P@@](=O)(N[C@@H](C)C(=O)OC(C)C)Oc3ccccc3)[C@@H](OC(=O)C(C)C)[C@H]2OC(=O)C(C)C)cn1
IC50 (Severe acute respiratory syndrome coronavirus 2; viral replication, inhibitor; A549-ACE2; 24 h): 25.5 µM

O=[N+]([O-])NC(=S)NN=Cc1ccc(F)cc1
IC50 (Leishmania tropica; parasite growth; J774.A1; 72 h, intracellular, amastigote): 186 µM
